According to ChEMBL document CHEMBL3822361, “Novel 1,6-naphthyridin-2(1H)-ones as potential anticancer agents targeting Hsp90” (Eur J Med Chem, 2016):
Active and inactive are the calls of the source. The rule behind the calls is not given here.

Key:
MDA-MB-468 [1] = assay: Antiproliferative activity against human MDA-MB-468 cells measured after 48 hrs by MTT assay; type: functional, cell-based; conditions: MDA-MB-468, 48 h
In short: (§1)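 Cells grown in DMEM with 2 mM L-glutamine, penicillin/streptomycin and 5% FBS at 37 °C, 5% CO2; seeded 6000/well in 96-well plates, attached 24 h. Compounds added over a concentration range in DMSO (1% final), 48 h. MTT (2.5 mg/mL in PBS) added for 3.5 h, formazan dissolved in DMSO, OD 570 nm. Growth relative to 1% DMSO; IC50 from separate triplicate experiments.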

MCF7 [2] = assay: Antiproliferative activity against human MCF7 cells measured after 48 hrs by MTT assay; type: functional, cell-based; conditions: MCF7, 48 h; in short: as §1
MDA-MB-468 [3] = assay: Effect on actin level in human MDA-MB-468 cells at 1.5 times IC50 measured after 48 hrs by western blot analysis; type: cell-based; conditions: mda-mb-468, 48 h
In short: (§2)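 Cells seeded in 6-well plates, 24 h at 37 °C, 5% CO2, then exposed 48 h to compound or 17-AAG in DMSO (1% final) or to vehicle. Lysed 2 h on ice in buffer with protease and phosphatase inhibitors, sonicated, protein measured by BCA. Equal protein run on SDS-PAGE, moved to PVDF, primary antibodies overnight at 4 °C, HRP secondary 1 h, ECL chemiluminescence.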

[4] = molecular target: T1, Heat shock protein HSP90 (Homo sapiens) (UniProt P07900+P08238); assay: Inhibition of HSP90 in human MCF7 cells assessed as Raf-1 protein degradation at 1.5 times IC50 measured after 48 hrs by western blot analysis; type: cell-based; in short: as §2
MCF7 [5] = assay: Effect on actin level in human MCF7 cells at 1.5 times IC50 measured after 48 hrs by western blot analysis; type: cell-based; conditions: mcf7, 48 h; in short: as §2
[6] = molecular target: T1, Heat shock protein HSP90 (Homo sapiens); assay: Inhibition of HSP90 in human MCF7 cells assessed as ER-alpha protein degradation at 1.5 times IC50 measured after 48 hrs by western blot analysis; type: cell-based; in short: as §2
MCF7 [7] = assay: Effect on HSP90 level in human MCF7 cells at 1.5 times IC50 measured after 48 hrs by western blot analysis; type: cell-based; conditions: mcf7, 48 h; in short: as §2
MDA-MB-468 [8] = assay: Effect on HSP90 level in human MDA-MB-468 cells at 1.5 times IC50 measured after 48 hrs by western blot analysis; type: cell-based; conditions: mda-mb-468, 48 h; in short: as §2
[9] = molecular target: T1, Heat shock protein HSP90 (Homo sapiens); assay: Inhibition of HSP90 in human MCF-7 cells assessed as ER-alpha protein degradation at 1.5 times IC50 measured after 48 hrs by western blot analysis
[10] = molecular target: T1, Heat shock protein HSP90 (Homo sapiens); assay: Inhibition of HSP90 in human MDA-MB-468 cells assessed as Raf-1 protein degradation at 1.5 times IC50 measured after 48 hrs by western blot analysis; type: cell-based; in short: as §2
MDA-MB-468 [11] = assay: Induction of apoptosis in human MDA-MB-468 cells at 4 uM measured after 48 hrs by Annexin V-FITC/propidium iodide staining-based flow cytometry; type: functional, cell-based
In short: (§3)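 Cells incubated 24 h at 37 °C, 5% CO2, then given compounds in DMSO (1% final) for 48 h. Floating and trypsinized adherent cells pooled, PBS-washed, stained with annexin V-FITC plus propidium iodide in binding buffer, 15 min on ice in the dark. Flow cytometry, ≥10 000 events per sample; annexin V-positive cells scored as apoptotic.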

MDA-MB-468 [12] = assay: Effect on cell cycle distribution in human MDA-MB-468 cells assessed as accumulation at G2/M-phase at 4 uM measured after 48 hrs by propidium iodide staining-based flow cytometry; type: functional
In short: (§4)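 MDA-MB-468 seeded 40,000/well in 24-well plates, 24 h at 37 °C, 5% CO2, then treated 48 h with compounds in DMSO (1% final). Cells trypsinized, washed in PBS, fixed in 70% ethanol, rehydrated in PBS, stained with propidium iodide in PBS. Phase distribution (G1, S, G2/M, polyploid, subG1) read by flow cytometry.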

MCF7 [13] = assay: Antiproliferative activity against human MCF7 cells measured after 5 days by MTS assay; type: functional, cell-based; conditions: MCF7, 120 h
MDA-MB-468 [14] = assay: Effect on cell cycle distribution in human MDA-MB-468 cells assessed as accumulation at G2/M-phase at 2 uM measured after 48 hrs by propidium iodide staining-based flow cytometry; type: functional; in short: as §4
MDA-MB-468 [15] = assay: Induction of apoptosis in human MDA-MB-468 cells at 2 uM measured after 48 hrs by Annexin V-FITC/propidium iodide staining-based flow cytometry; type: functional, cell-based; in short: as §3

Compound	IC50 (MDA-MB-468 [1]) [µM]	IC50 (MCF7 [2]) [µM]	other results
CN(C)CCNc1cc2c(cn1)cc(NC(=O)/C=C/c1ccccc1)c(=O)n2C	12.1	27.4	
CO[C@@H]1[C@@H](OC(N)=O)[C@@H](O)[C@H](Oc2ccc3c(O)c(NC(=O)c4ccc(O)c(CC=C(C)C)c4)c(=O)oc3c2C)OC1(C)C [NOVOBIOCIN]	338	293	
CN(C)CCNc1cc2c(cn1)cc(NC(=O)c1ccncc1)c(=O)n2C	8.36	36.6	
COc1cc(C(=O)Nc2cc3cnc(NCCN4CCOCC4)cc3n(C)c2=O)cc(OC)c1OC	> 100	48.6	
Cn1c(=O)c(NC(=O)c2cc3ccccc3s2)cc2cnc(NCCN3CCOCC3)cc21	> 100	> 100	
CC(=O)Nc1cc2cnc(NCCN(C)C)cc2n(C)c1=O	> 100	> 100	
COc1ccc(C(=O)Nc2cc3cnc(NCCN4CCOCC4)cc3n(C)c2=O)cc1	> 100	> 100	
CN(C)CCNc1cc2c(cn1)cc(NC(=O)c1ccccc1)c(=O)n2C	18.3	35.1	
CN(C)CCNc1cc2c(cn1)cc(NC(=O)c1cc3ccccc3s1)c(=O)n2C	3.57	12	Activity (MDA-MB-468 [3]): Non-toxic; inhibition [4]: inactive; Activity (MCF7 [5]): Non-toxic; inhibition [6]: inactive; Activity (MCF7 [7]): Non-toxic; Activity (MDA-MB-468 [8]): Non-toxic; inhibition [9]: inactive; inhibition [10]: inactive; Activity (MDA-MB-468 [11]): Active; Activity (MDA-MB-468 [12]): Active
C=CCNC1=C2C[C@@H](C)C[C@H](OC)[C@H](O)[C@@H](C)/C=C(\C)[C@H](OC(N)=O)[C@@H](OC)/C=C\C=C(/C)C(=O)NC(=CC1=O)C2=O [TANESPIMYCIN]	1.57	0.029	IC50 (MCF7 [13]): 0.005 µM; Activity (MDA-MB-468 [14]): Active
Cn1c(=O)c(NC(=O)c2ccncc2)cc2cnc(NCCN3CCOCC3)cc21	> 100	4.47	
COc1ccc(C(=O)Nc2cc3cnc(NCCN(C)C)cc3n(C)c2=O)cc1	15.7	37.3	
COc1cc(C(=O)Nc2cc3cnc(NCCN(C)C)cc3n(C)c2=O)cc(OC)c1OC	15.6	21.5	
Cn1c(=O)c(NC(=O)c2cccc(-c3ccccc3)c2)cc2cnc(NCCN3CCOCC3)cc21	1.96	4.85	Activity (MDA-MB-468 [3]): Non-toxic; inhibition [4]: Active; Activity (MDA-MB-468 [15]): inactive; Activity (MCF7 [5]): Non-toxic; inhibition [6]: Active; Activity (MCF7 [7]): Non-toxic; Activity (MDA-MB-468 [8]): Non-toxic; inhibition [9]: Active; Activity (MDA-MB-468 [14]): Active; inhibition [10]: Active
Cn1c(=O)c(NC(=O)c2ccc(Cl)cc2)cc2cnc(NCCN3CCOCC3)cc21	> 100	6.35	
